In ChEMBL document CHEMBL5370613, “Phenyl dialkynylcarbinols, a Bioinspired Series of Synthetic Antitumor Acetylenic Lipids” (J Med Chem, 2023):
Active and inactive are the calls of the source. The rule behind the calls is not given here.

Key:
[1] = Tmax in female CD-1 mouse at 5 mg/kg, sc measured for 480 mins by LC-MS/MS analysis; type: ADME, organism-based; details: in vivo
Summary of the method: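 Female (IP, SC, PO) or male (PO) CD-1 mice received 5 mg/kg in 10% Kolliphor EL vehicle, 3 mice per time point. Plasma was sampled at 5, 15, 30, 60, 120, 360 and 480 min, acetonitrile-extracted and quantified by LC-MS/MS against a calibration in extracted plasma. Tmax was the time of the observed maximum concentration.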

[2] = tested on: U2OS; test: Activation of unfolded protein response in human U2OS cells assessed as increase in IRE1alpha autophosphorylation at S724 residue at 1 uM incubated for 12 hrs in presence of z-VAD-fmk by immunoblotting analysis; type: functional, cell-based
Summary of the method: (§1)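 U2OS cells in complete growth medium treated at 1 μM for the indicated times, with 50 μM z-VAD-fmk added 1 h beforehand where stated; lysed in SDS buffer (Tris-HCl pH 6.8, 4% SDS) and immunoblotted, detected with HRP secondary antibodies and chemiluminescence.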

[3] = Selectivity index, ratio of IC50 for HSD17B11 knockout human U2OS cells stably complemented with HSD17B13-GFP to IC50 for HSD17B11 knockout human U2OS cells stably complemented with HSD17B11-GFP; type: functional
Summary of the method: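 HSD17B11-knockout U2OS cells stably complemented with HSD17B11-GFP or HSD17B13-GFP were assayed by sulforhodamine B, duplicate points, ≥3 independent experiments, with IC50 from a four-parameter logistic fit. The index is the HSD17B13-line IC50 divided by the HSD17B11-line IC50.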

[4] = Toxicity in Balb/c mouse assessed as reduction in body weight at 2 to 5 mg/kg, iv administered 3 times per week and measured for 3 weeks; type: organism-based; details: in vivo, 504 h, dose 2-5 mg/kg
Summary of the method: (§2)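 Female adult Balb/c mice, 6 per group, received IV injections 3 times weekly for 3 weeks at 2, 5 or 10 mg/kg. Dosing solutions were 0.4, 1 and 2 mg/mL in saline with 10% Cremophor, given at 5 mL/kg, with IP substitution when IV was impossible. Mice were weighed thrice weekly and observed daily, with necropsy at endpoint.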

[5] = Bioavailability in female CD-1 mouse at 5 mg/kg, sc measured for 480 mins by LC-MS/MS analysis; type: ADME, organism-based; details: in vivo
Summary of the method: (§3)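 Female (or male, as per line) CD-1 mice, 3 per time point, given a single 5 mg/kg dose in 10% Kolliphor EL in saline (injections) or water (oral). Blood sampled 5–480 min; plasma extracted with CH₃CN and quantified by LC-MS/MS (ESI+, m/z 251.20) against a calibration curve in extracted plasma; parameters by non-compartmental analysis.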

[6] = Volume of distribution in elimination phase in female CD-1 mouse at 5 mg/kg, ip measured for 480 mins by LC-MS/MS analysis; type: ADME, organism-based; details: in vivo, read-out: Vz/F
Summary of the method: (§4)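 CD-1 mice (female for all routes, male for IV and PO) were dosed at 5 mg/kg in 10% Kolliphor EL in saline (injections) or water (oral), 3 mice per time point. Blood was taken at 5–480 min, and plasma was extracted with acetonitrile. LC-MS/MS positive ESI, m/z 251.20. Parameters came from non-compartmental analysis with a plasma calibration curve.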

[7] = Cmax in female CD-1 mouse at 5 mg/kg, po measured for 480 mins by LC-MS/MS analysis; type: ADME, organism-based; design: dose 5 mg/kg, time 480 min, route po; details: in vivo; summary of the method: as §3
[8] = Toxicity in Balb/c mouse assessed as pain administered as three escalating doses of 2 to 10 mg/kg, iv per week and measured for 10 days; type: organism-based; details: in vivo, 240 h, dose 2-10 mg/kg, time 10 day; summary of the method: as §2
[9] = tested on: U2OS; test: Induction of ER stress in human U2OS cells expressing Ub-G76V-YFP substrate assessed as inhibition of ubiquitin-proteasome system by measuring increase in […]-positive cells at 1 uM incubated for 4 hrs by flow cytometry analysis relative to control; type: functional; design: scale not given: the % may be the effect or the level left
Summary of the method: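 U2OS stably expressing Ub-G76V-YFP treated 4 h at 1 μM in complete medium (50 nM bortezomib as reference); trypsinised, fixed in 2% PFA, ≥32 000 cells acquired by flow cytometry; YFP-positive gate set on untreated cells.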

[10] = Half life in female CD-1 mouse at 5 mg/kg, po measured for 480 mins by LC-MS/MS analysis; type: ADME, organism-based; details: in vivo; summary of the method: as §3
[11] = Volume of distribution in elimination phase in female CD-1 mouse at 5 mg/kg, iv measured for 480 mins by LC-MS/MS analysis; type: ADME, organism-based; details: in vivo, read-out: Vz; summary of the method: as §4
[12] = Volume of distribution in elimination phase in female CD-1 mouse at 5 mg/kg, sc measured for 480 mins by LC-MS/MS analysis; type: ADME, organism-based; details: in vivo, read-out: Vz/F; summary of the method: as §4
[13] = Toxicity in Balb/c mouse assessed as deteriorated health state with shaggy coat and diarrhea at 10 mg/kg, iv administered 3 times per week and measured on day 15; type: organism-based; details: in vivo, 360 h, time 15 day; summary of the method: as §2
[14] = Clearance in male CD-1 mouse at 5 mg/kg, po measured for 480 mins by LC-MS/MS analysis; type: ADME, organism-based; details: in vivo; summary of the method: as §3
[15] = Oral bioavailability in male CD-1 mouse at 5 mg/kg measured for 480 mins by LC-MS/MS analysis; type: ADME, organism-based; details: in vivo; summary of the method: as §4
[16] = tested on: U2OS; test: Activation of unfolded protein response in human U2OS cells assessed as decrease in full length ATF6 at 1 uM incubated for 12 hrs in presence of z-VAD-fmk by immunoblotting analysis; type: functional, cell-based; summary of the method: as §1
[17] = Clearance in female CD-1 mouse at 5 mg/kg, po measured for 480 mins by LC-MS/MS analysis; type: ADME, organism-based; details: in vivo; summary of the method: as §3
[18] = tested on: U2OS; test: Activation of unfolded protein response in human U2OS cells assessed as increase in HSP70 accumulation at 1 uM incubated for 2 to 6 hrs by immunoblotting analysis; type: functional, cell-based; details: time 2-6 hrs; summary of the method: as §1
[19] = tested on: U2OS; test: Cytotoxicity against human U2OS cells with HSD17B11 knockout complemented with HSD17B11-GFP assessed as cell viability at 1 uM incubated for 72 hrs by SRB assay relative to control; type: functional; details: read-out: Activity
Summary of the method: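 U2OS HSD17B11-KO cells stably complemented with GFP, HSD17B11-GFP or HSD17B13-GFP, exposed to 1 μM compound for 72 h in complete medium; viability read by SRB assay, in three independent experiments.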

[20] = Cmax in female CD-1 mouse at 5 mg/kg, iv measured for 480 mins by LC-MS/MS analysis; type: ADME, organism-based; design: time 480 min, dose 5 mg/kg, route iv; details: in vivo; summary of the method: as §3
[21] = AUC in female CD-1 mouse at 5 mg/kg, sc measured for 480 mins by LC-MS/MS analysis; type: ADME, organism-based; design: time 480 min, dose 5 mg/kg, route sc; details: in vivo; summary of the method: as §3
[22] = Toxicity in Balb/c mouse assessed as reduction in body weight at 10 mg/kg, iv administered 3 times per week and measured on day 10; type: organism-based; details: in vivo, 240 h, time 10 day; summary of the method: as §2
[23] = Drug localization in wild type human U2OS cell membranes assessed as increase in fluorescence by measuring HSD17B11-mediated bioactivation at 1 uM incubated for 2 hrs by AlexaFluor488-azido based microscopic analysis; design: species or system Membrane
Summary of the method: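 WT or CRISPR HSD17B11-KO U2OS on coverslips treated 2 h at 1 μM, fixed 15 min in 2% PFA, permeabilised with 0.2% Triton X-100, clicked in situ with azido-AlexaFluor488, DAPI counterstained; fluorescence imaged.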

[24] = Volume of distribution in elimination phase in female CD-1 mouse at 5 mg/kg, po measured for 480 mins by LC-MS/MS analysis; type: ADME, organism-based; details: in vivo, read-out: Vz/F; summary of the method: as §4

## C#C[C@H](O)C#Cc1ccc(CCCCCCCC)cc1
[1]
  Tmax: 60 min
[2]
  Activity: Active
[3]
  Ratio IC50: 2.9
[4]
  Activity: Non-Toxic
[5]
  bioavailability: 16%
[6]
  Vd/F: 34.4 L/kg
[7]
  Cmax: 0.2 µM
[8]
  Activity: Non-Toxic
[9]
  Activity: 87.5%
[10]
  half-life: 33 min
[11]
  Vd: 2.76 L/kg
[12]
  Vd/F: 143 L/kg
[13]
  Activity: Toxic
[14]
  CL/F: 1760 mL/min/kg
[15]
  bioavailability: 6.1%
[16]
  Activity: Active
[17]
  CL/F: 1460 mL/min/kg
[18]
  Activity: Active
[19]
  viability at 1 µM: 0%
[20]
  Cmax: 17 µM
[21]
  AUC at 8 h: 123 ng·h/mL
[22]
  Activity: Toxic
[23]
  Drug uptake: Not Active
[24]
  Vd/F: 69.4 L/kg
